These results are taken from ChEMBL document CHEMBL3632596, “Novel Potent N-Methyl-d-aspartate (NMDA) Receptor Antagonists or σ1 Receptor Ligands Based on Properly Substituted 1,4-Dioxane Ring” (J Med Chem, 2015).

The source made the active and inactive calls. The calls are words filed in the database; no cut-off is given here.

The nature of assay [1]: Displacement of [3H]MK801 from NMDA receptor PCP binding site in guinea pig brain cortex membranes incubated for 120 mins by scintillation counting method. It counts as cell membranes, Cavia porcellus. On the technique in general: Displacement assays read how much labelled ligand stays bound in the presence of the test substance.
Assay [2] deals with T1, Glutamate NMDA receptor; GRIN1/GRIN2A (Homo sapiens, UniProt Q05586+Q12879). Description: Binding affinity to NMDA receptor (unknown origin). It counts as protein-complex assay. Put shortly: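 PCP site of the NMDA receptor in pig brain cortex membranes. Competition binding against [3H]-(+)-MK-801. Nonspecific binding was defined with a large excess of unlabelled (+)-MK-801. Values are reported as Ki.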
T1 sequence (Q12879 whole entry, other chains not shown): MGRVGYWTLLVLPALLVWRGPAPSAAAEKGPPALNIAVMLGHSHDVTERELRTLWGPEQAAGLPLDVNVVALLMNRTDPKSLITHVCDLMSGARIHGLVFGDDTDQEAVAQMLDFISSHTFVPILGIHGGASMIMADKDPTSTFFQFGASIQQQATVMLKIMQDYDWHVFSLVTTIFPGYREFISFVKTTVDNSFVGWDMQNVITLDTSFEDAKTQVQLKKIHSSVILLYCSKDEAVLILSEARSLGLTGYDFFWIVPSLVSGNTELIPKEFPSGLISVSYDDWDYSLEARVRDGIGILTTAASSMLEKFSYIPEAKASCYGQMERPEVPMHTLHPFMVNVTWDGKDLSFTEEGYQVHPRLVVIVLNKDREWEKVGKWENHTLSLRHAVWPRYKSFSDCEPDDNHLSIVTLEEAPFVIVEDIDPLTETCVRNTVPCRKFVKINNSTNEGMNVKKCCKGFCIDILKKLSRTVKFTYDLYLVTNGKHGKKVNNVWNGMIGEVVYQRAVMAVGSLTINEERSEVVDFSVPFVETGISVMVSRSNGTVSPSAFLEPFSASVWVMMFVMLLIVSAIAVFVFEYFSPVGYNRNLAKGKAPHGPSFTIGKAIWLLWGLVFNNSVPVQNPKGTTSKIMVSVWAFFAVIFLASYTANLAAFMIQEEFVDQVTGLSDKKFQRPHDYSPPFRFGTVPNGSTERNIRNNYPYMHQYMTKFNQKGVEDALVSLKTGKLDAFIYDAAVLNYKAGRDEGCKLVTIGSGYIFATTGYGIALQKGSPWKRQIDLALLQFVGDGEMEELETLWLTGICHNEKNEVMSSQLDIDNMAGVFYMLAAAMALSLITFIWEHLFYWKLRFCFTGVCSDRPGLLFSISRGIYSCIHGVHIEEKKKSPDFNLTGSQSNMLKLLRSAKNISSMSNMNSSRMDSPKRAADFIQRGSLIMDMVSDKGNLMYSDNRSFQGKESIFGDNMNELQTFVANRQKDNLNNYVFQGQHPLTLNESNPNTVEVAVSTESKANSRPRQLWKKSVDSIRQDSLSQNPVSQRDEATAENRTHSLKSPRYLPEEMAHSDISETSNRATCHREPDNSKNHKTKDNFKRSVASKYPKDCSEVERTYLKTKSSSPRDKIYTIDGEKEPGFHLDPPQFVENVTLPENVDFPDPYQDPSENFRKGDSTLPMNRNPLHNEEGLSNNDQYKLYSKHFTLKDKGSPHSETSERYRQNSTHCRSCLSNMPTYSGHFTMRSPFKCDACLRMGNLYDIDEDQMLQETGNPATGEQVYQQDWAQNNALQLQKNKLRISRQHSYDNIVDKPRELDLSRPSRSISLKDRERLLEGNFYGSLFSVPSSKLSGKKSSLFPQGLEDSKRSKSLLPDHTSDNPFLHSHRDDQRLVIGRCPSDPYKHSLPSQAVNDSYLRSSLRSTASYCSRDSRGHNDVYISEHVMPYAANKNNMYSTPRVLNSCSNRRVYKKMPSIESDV

Assay [3] deals with Sigma non-opioid intracellular receptor 1 (Cavia porcellus, UniProt Q60492). Description: Displacement of [3H]-(+)-pentazocine from sigma 1 receptor in guinea pig brain membranes incubated for 120 mins by scintillation counting method in the presence of pentazocine. The assay is classed as cell membranes, Membrane.
Sigma non-opioid intracellular receptor 1, sequence (Q60492 whole entry): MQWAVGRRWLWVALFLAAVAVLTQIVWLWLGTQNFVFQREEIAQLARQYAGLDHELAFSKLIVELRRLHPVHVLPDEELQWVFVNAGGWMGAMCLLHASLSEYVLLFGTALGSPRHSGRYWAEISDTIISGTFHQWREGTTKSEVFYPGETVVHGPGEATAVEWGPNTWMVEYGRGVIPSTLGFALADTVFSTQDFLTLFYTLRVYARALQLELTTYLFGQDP
Assay [4] can be described thus: Displacement of [3H]DTG from sigma2 receptor in rat liver membranes incubated for 120 mins by scintillation counting method in presence of pentazocine. The assay is classed as cell membranes, Membrane. The method, boiled down:
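σ2 binding on rat liver membranes using the nonselective radioligand [3H]-DTG. […] Nonspecific binding defined with 10 µM unlabelled DTG. Affinity reported as Ki.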

The target of assay [5] is T1, Glutamate NMDA receptor; GRIN1/GRIN2A. Description: Antagonist activity against NR1-1a/NR2A NMDA receptor (unknown origin) expressed in mouse recombinant L(tk-) cells assessed as inhibition of glycine and glutamate induced excitotoxicity incubated for 12 hrs by LDH assay. It counts as cell-based. Put shortly:
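Mouse fibroblast L(tk-) cells stably carrying a dexamethasone-inducible vector encoding GluN1a and GluN2A. Receptor expression was induced with dexamethasone in the presence of ketamine to limit cell damage. Cells were exposed to (S)-glutamate, glycine and a range of test concentrations for 12 h. Cell death was read as LDH released from lysed cells, measured by formazan dye formation.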

A short description of assay [6]: Selectivity index, ratio of Ki for sigma2 receptor in rat liver membranes to Ki for sigma 1 receptor in guinea pig brain membranes. The assay is classed as cell membranes.
The subject of assay [7] is Mus musculus. Description: Antinociceptive activity in CD-1 mouse assessed as increase in latency time at 50 mg/kg, sc incubated for 30 mins by hot plate test. It counts as functional, organism-based. The method, boiled down:
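Hot plate test in mice with test compound given alone s.c. at doses up to 50 mg/kg. Reaction latency read out as %MPE.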

For assay [8], the system named is Mus musculus. Description: Potentiation of morphine-induced antinociception in CD-1 mouse assessed as increase in latency time at 50 mg/kg, sc dosed 30 mins before morphine injection and measured 60 mins post morphine injection by hot plate test. It counts as functional, organism-based.
In assay [9] the test system is Mus musculus. Description: Potentiation of morphine-induced antinociception in CD-1 mouse assessed as increase in latency time at 30 mg/kg, sc dosed 30 mins before morphine injection and measured 30 to 90 mins post morphine injection by hot plate test. The assay is classed as functional, organism-based. (In general: In hot-plate and tail-flick tests a longer latency is read as antinociception.)

One may read the Ki as a measure of affinity in units of concentration, obtained from inhibition or displacement. The IC50 is the concentration at which inhibition is half-maximal.

For `CC[C@]1(c2ccccc2)OC[C@H]([C@@H]2CCCCN2)O1` [ETOXADROL], the Ki in [1] and in [2] was 0.022 µM in each case.

Regarding `CC[C@]1(c2ccccc2)COC[C@H](CN)O1` (racemic), the Ki in [3], in assay [1] and in assay [4] was above 10 µM in each case.

Regarding `NCC1COCC(c2ccccc2)(c2ccccc2)O1` (stereo not given), the Ki in assay [3] is above 10 µM; in assay [1], 0.712 µM; in assay [4], 5.8 µM. In addition, the IC50 in [5] was 0.0242 µM.

As to `c1ccc(CNC[C@@H]2CCO[C@H](c3ccccc3)O2)cc1` (racemic), the Ki was 0.314 µM in assay [3], above 10 µM in assay [1] and 0.174 µM in assay [4].

As to `c1ccc(C2(N3CCCCC3)CCCCC2)cc1` [PHENCYCLIDINE], the affinity in assay [1] corresponds to a Ki of 0.028 µM. Further, the IC50 in assay [5] was determined as 0.0118 µM.

For `CC[C@]1(c2ccccc2)COC[C@@H](CN)O1` (racemic), the Ki in assay [3], in assay [1] and in [4] was above 10 µM each time.

`Cc1ccccc1NC(=N)Nc1ccccc1C` [DITOLYLGUANIDINE]: in assay [4], the Ki was determined as 0.064 µM.

As to `c1ccc(CNCC2COC(c3ccccc3)(c3ccccc3)CO2)cc1` (stereo not given), the Ki in assay [3] was 0.00737 µM; in [1], above 10 µM; in [4] it was 1 µM. Further, the Ratio Ki in [6] was 136. The result in assay [7] and in [9] was inactive. Also, in assay [8], the outcome was Active.

For the compound `NC[C@H]1COC[C@@](c2ccccc2)(C2CCCCC2)O1` (racemic), the Ki in assay [3] was above 10 µM; in assay [1], 0.413 µM; in assay [4], 2.5 µM. Besides, the IC50 in assay [5] amounted to 0.0177 µM.

On to `c1ccc(CNCC2CCOC(c3ccccc3)(c3ccccc3)O2)cc1` (stereo not given), for which the Ki in assay [3] was 3 µM; in [1], above 10 µM; in assay [4], 0.111 µM.

Consider `c1ccc(CNC[C@@H]2CO[C@@H](c3ccccc3)CO2)cc1` (racemic), for which the Ki was 0.037 µM in assay [3], above 10 µM in assay [1] and above 10 µM in [4]. Further, in [6], the Ratio Ki was above 270.

Take `NC[C@H]1CO[C@H](c2ccccc2)CO1` (racemic): the Ki in [3], in [1] and in [4] was above 10 µM in each case.

Take `c1ccc(CNC[C@H]2COC[C@H](c3ccccc3)O2)cc1` (racemic): the Ki is 0.542 µM in assay [3], above 10 µM in [1] and 4.3 µM in [4].

For `NC[C@@H]1CO[C@H](c2ccccc2)CO1` (racemic), the Ki in assay [3], in assay [1] and in [4] was above 10 µM throughout.

`c1ccc(CNCC2COCC(c3ccccc3)(c3ccccc3)O2)cc1` (stereo not given): the Ki in assay [3] is 4.9 µM; in assay [1], above 10 µM; in assay [4] it was 1.6 µM.

`NC[C@H]1COC[C@H](c2ccccc2)O1` (racemic): the Ki in assay [3], in [1] and in [4] was above 10 µM in each case.

As to `c1ccc(CNCCC2COC(c3ccccc3)(c3ccccc3)CO2)cc1` (stereo not given), the Ki in [3] is 0.297 µM; in [1], above 10 µM; in assay [4], 0.841 µM.

As to `c1ccc(CNCCC2COCC(c3ccccc3)(c3ccccc3)O2)cc1` (stereo not given), the Ki in assay [3] is 0.502 µM; in [1], above 10 µM; in assay [4] it was above 10 µM.

For the compound `c1ccc(C2(c3ccccc3)OC[C@H]([C@@H]3CCCCN3)O2)cc1` [DEXOXADROL], the IC50 in [5] was 0.0097 µM. Moreover, the Ki in assay [2] is […].

In the case of `c1ccc(CNC[C@@H]2COC[C@H](c3ccccc3)O2)cc1` (racemic), the Ki in assay [3] was 0.155 µM; in assay [1] it was above 10 µM; in assay [4] it was above 10 µM.

With `NCCC1COC(c2ccccc2)(c2ccccc2)CO1` (stereo not given), the Ki in assay [3], in assay [1] and in assay [4] was above 10 µM in each case.

In the case of `c1ccc(CNC[C@H]2COC[C@@](c3ccccc3)(C3CCCCC3)O2)cc1` (racemic), the Ki in assay [3] was 2.7 µM; in assay [1] it was above 10 µM; in assay [4], above 10 µM.

As to `c1ccc(CNC[C@@H]2CO[C@H](c3ccccc3)CO2)cc1` (racemic), the Ki in assay [3] was 0.192 µM; in assay [1], above 10 µM; in assay [4], 0.698 µM.

As to `NCCC1COCC(c2ccccc2)(c2ccccc2)O1` (stereo not given), the Ki in assay [3], in assay [1] and in [4] was above 10 µM throughout.

Consider `NCC1COC(c2ccccc2)(c2ccccc2)CO1` (stereo not given), for which the Ki in [3] was 1.4 µM; in [1], above 10 µM; in assay [4] it was above 10 µM.

For `NC[C@@H]1COC[C@@](c2ccccc2)(C2CCCCC2)O1` (racemic), the Ki in [3] is above 10 µM; in assay [1], 0.893 µM; in assay [4], above 10 µM. Moreover, the IC50 in assay [5] worked out at 0.0712 µM.

Consider `NC[C@@H]1COC[C@H](c2ccccc2)O1` (racemic), for which the Ki in assay [3], in assay [1] and in assay [4] was above 10 µM each time.

Take `c1ccc(CNC[C@@H]2COC[C@@](c3ccccc3)(C3CCCCC3)O2)cc1` (racemic): the Ki in assay [3] is 1.5 µM; in assay [1], above 10 µM; in assay [4], 4.9 µM.

Regarding `CC[C@]1(c2ccccc2)COC[C@H](CNCc2ccccc2)O1` (racemic), the Ki in [3] was 0.607 µM; in [1], above 10 µM; in assay [4] it was above 10 µM.

Consider `CC[C@]1(c2ccccc2)COC[C@@H](CNCc2ccccc2)O1` (racemic), for which the Ki in assay [3] is 0.543 µM; in [1], above 10 µM; in assay [4], above 10 µM.

On to `CN[C@]1(c2ccccc2Cl)CCCCC1=O` [ESKETAMINE], for which the Ki in assay [1] worked out at 0.419 µM. Further, the IC50 in [5] worked out at 0.0114 µM.
